Source: ChEMBL document CHEMBL4138126, “Synthesis, antiproliferative, anti-tubulin activity, and docking study of new 1,2,4-triazoles as potential combretastatin analogues” (Eur J Med Chem, 2017)

Columns and labels:
786-0 = assay: Growth inhibition of human 786-0 cells assessed as cell growth at 10 uM after 48 hrs by sulforhodamine B assay; type: functional; details: 786-0, 48 h, read-out: Activity
How it was run: (§1)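 NCI 60-cell-line panel screen (nine cancer types). Compounds added at single concentration 10^-5 M, cultures incubated 48 h; growth inhibition percentages reported.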

TK-10 = assay: Growth inhibition of human TK10 cells assessed as cell growth at 10 uM after 48 hrs by sulforhodamine B assay; type: functional; details: TK-10, 48 h, read-out: Activity
How it was run: (§2)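 NCI 60-cell-line panel from nine tumour types (leukaemia, lung, colon, CNS, melanoma, ovarian, renal, prostate, breast). Each compound was added at one single concentration, and cultures were incubated for 48 h. Results are reported as percent growth inhibition.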

MDA-MB-231 = assay: Growth inhibition of human MDA-MB-231 cells assessed as cell growth at 10 uM after 48 hrs by sulforhodamine B assay; type: functional; details: MDA-MB-231, 48 h, read-out: Activity; how it was run: as §1
MDA-MB-435 = assay: Growth inhibition of human MDA-MB-435 cells assessed as cell growth at 10 uM after 48 hrs by sulforhodamine B assay; type: functional; details: MDA-MB-435, 48 h, read-out: Activity; how it was run: as §1
HepG2 [1] = assay: Induction of apoptosis in human HepG2 cells at cytotoxic IC50 by propidium iodide staining based flow cytometry (reference value: 1.2%); type: functional
SF-268 = assay: Growth inhibition of human SF268 cells assessed as cell growth at 10 uM after 48 hrs by sulforhodamine B assay; type: functional; details: SF-268, 48 h, read-out: Activity; how it was run: as §1
Malme-3M = assay: Growth inhibition of human MALME-3M cells assessed as cell growth at 10 uM after 48 hrs by sulforhodamine B assay; type: functional; details: read-out: Activity; how it was run: as §1
SF-539 = assay: Growth inhibition of human SF539 cells assessed as cell growth at 10 uM after 48 hrs by sulforhodamine B assay; type: functional; details: SF-539, 48 h, read-out: Activity; how it was run: as §1
CAKI-1 = assay: Growth inhibition of human CAKI-1 cells assessed as cell growth at 10 uM after 48 hrs by sulforhodamine B assay; type: functional; details: CAKI-1, 48 h, read-out: Activity; how it was run: as §1
[2] = Inhibition of beta tubulin polymerisation in human HepG2 cells incubated for 2 hrs using TMB substrate by ELISA; type: cell-based; details: HepG2, 2 h
UACC-257 = assay: Growth inhibition of human UACC257 cells assessed as cell growth at 10 uM after 48 hrs by sulforhodamine B assay; type: functional; details: UACC-257, 48 h, read-out: Activity; how it was run: as §2
OVCAR-4 = assay: Growth inhibition of human OVCAR4 cells assessed as cell growth at 10 uM after 48 hrs by sulforhodamine B assay; type: functional; details: OVCAR-4, 48 h, read-out: Activity; how it was run: as §1
UACC-62 = assay: Growth inhibition of human UACC62 cells assessed as cell growth at 10 uM after 48 hrs by sulforhodamine B assay; type: functional; details: UACC-62, 48 h, read-out: Activity; how it was run: as §2
SW-620 = assay: Growth inhibition of human SW620 cells assessed as cell growth at 10 uM after 48 hrs by sulforhodamine B assay; type: functional; details: SW-620, 48 h, read-out: Activity; how it was run: as §2
SF-295 = assay: Growth inhibition of human SF295 cells assessed as cell growth at 10 uM after 48 hrs by sulforhodamine B assay; type: functional; details: SF-295, 48 h, read-out: Activity; how it was run: as §1
ACHN = assay: Growth inhibition of human ACHN cells assessed as cell growth at 10 uM after 48 hrs by sulforhodamine B assay; type: functional; details: read-out: Activity; how it was run: as §1
UO-31 = assay: Growth inhibition of human UO31 cells assessed as cell growth at 10 uM after 48 hrs by sulforhodamine B assay; type: functional; details: UO-31, 48 h, read-out: Activity; how it was run: as §2
HCC 2998 = assay: Growth inhibition of human HCC2998 cells assessed as cell growth at 10 uM after 48 hrs by sulforhodamine B assay; type: functional; details: HCC 2998, 48 h, read-out: Activity; how it was run: as §1
OVCAR-3 = assay: Growth inhibition of human OVCAR3 cells assessed as cell growth at 10 uM after 48 hrs by sulforhodamine B assay; type: functional; details: OVCAR-3, 48 h, read-out: Activity; how it was run: as §1
U-251 = assay: Growth inhibition of human U251 cells assessed as cell growth at 10 uM after 48 hrs by sulforhodamine B assay; type: functional; details: U-251, 48 h, read-out: Activity; how it was run: as §2
RPMI-8226 = assay: Growth inhibition of human RPMI8226 cells assessed as cell growth at 10 uM after 48 hrs by sulforhodamine B assay; type: functional; details: RPMI-8226, 48 h, read-out: Activity; how it was run: as §1
HepG2 [3] = assay: Induction of apoptosis in human HepG2 cells assessed as late apoptotic cells level at 1.41 uM by Annexin V and propidium iodide staining based flow cytometry; type: functional
HepG2 [4] = assay: Inhibition of beta tubulin polymerisation in human HepG2 cells incubated for 2 hrs using TMB substrate by ELISA relative to untreated control; type: cell-based; parameters: concentration or dose not given beside the values; details: dose or concentration not given here
SNB-19 = assay: Growth inhibition of human SNB19 cells assessed as cell growth at 10 uM after 48 hrs by sulforhodamine B assay; type: functional; details: SNB-19, 48 h, read-out: Activity; how it was run: as §2
A549 = assay: Growth inhibition of human A549/ATCC cells assessed as cell growth at 10 uM after 48 hrs by sulforhodamine B assay; type: functional; details: A549, 48 h, read-out: Activity; how it was run: as §1
COLO 205 = assay: Growth inhibition of human COLO205 cells assessed as cell growth at 10 uM after 48 hrs by sulforhodamine B assay; type: functional; details: COLO 205, 48 h, read-out: Activity; how it was run: as §1
SK-MEL-5 = assay: Growth inhibition of human SK-MEL-5 cells assessed as cell growth at 10 uM after 48 hrs by sulforhodamine B assay; type: functional; details: SK-MEL-5, 48 h, read-out: Activity; how it was run: as §1
SN12C = assay: Growth inhibition of human SN12C cells assessed as cell growth at 10 uM after 48 hrs by sulforhodamine B assay; type: functional; details: read-out: Activity; how it was run: as §2
MDA-MB-468 = assay: Growth inhibition of human MDA-MB-468 cells assessed as cell growth at 10 uM after 48 hrs by sulforhodamine B assay; type: functional; details: MDA-MB-468, 48 h, read-out: Activity; how it was run: as §1
SK-MEL-28 = assay: Growth inhibition of human SK-MEL-28 cells assessed as cell growth at 10 uM after 48 hrs by sulforhodamine B assay; type: functional; details: SK-MEL-28, 48 h, read-out: Activity; how it was run: as §1
K562 = assay: Growth inhibition of human K562 cells assessed as cell growth at 10 uM after 48 hrs by sulforhodamine B assay; type: functional; details: K562, 48 h, read-out: Activity; how it was run: as §1
PC-3 = assay: Growth inhibition of human PC3 cells assessed as cell growth at 10 uM after 48 hrs by sulforhodamine B assay; type: functional; details: PC-3, 48 h, read-out: Activity; how it was run: as §1
SNB-75 = assay: Growth inhibition of human SNB75 cells assessed as cell growth at 10 uM after 48 hrs by sulforhodamine B assay; type: functional; details: SNB-75, 48 h, read-out: Activity; how it was run: as §2
RXF 393 = assay: Growth inhibition of human RXF393 cells assessed as cell growth at 10 uM after 48 hrs by sulforhodamine B assay; type: functional; details: RXF 393, 48 h, read-out: Activity; how it was run: as §1

Compound CCOc1ccc(-n2nc(C(=O)NCc3cc(F)cc(F)c3)nc2-c2cc(OC)c(OC)c(OC)c2)cc1 has a growth at 10 µM (786-0) of 65.9%, a growth at 10 µM (TK-10) of 79.9% and a growth at 10 µM (MDA-MB-231) of 43.1%. It also gave a growth at 10 µM (MDA-MB-435) of 67%, an Activity (HepG2 [1]) of 16.7% and a growth at 10 µM (SF-268) of 65.5%. It also gave a growth at 10 µM (Malme-3M) of 90.1%, a growth at 10 µM (SF-539) of 70.7% and a growth at 10 µM (CAKI-1) of 44.4%. The IC50 [2] was 1.4 µM, the growth at 10 µM (UACC-257) was 50.5% and the growth at 10 µM (OVCAR-4) was 65.8%. The growth at 10 µM (UACC-62) was 57.9%, the growth at 10 µM (SW-620) was 91.4% and the growth at 10 µM (SF-295) was 65.2%. It also gave a growth at 10 µM (ACHN) of 54.4%, a growth at 10 µM (UO-31) of 25.8% and a growth at 10 µM (HCC 2998) of 84%. For the same compound, the growth at 10 µM (OVCAR-3) was 71.2%, the growth at 10 µM (U-251) was 74.3% and the growth at 10 µM (RPMI-8226) was 47%. The Activity (HepG2 [3]) was 14%, the inhibition (HepG2 [4]) was 71.8% and the growth at 10 µM (SNB-19) was 62.3%. For the same compound, the growth at 10 µM (A549) was 57%, the growth at 10 µM (COLO 205) was 65% and the growth at 10 µM (SK-MEL-5) was 50.1%. It also gave a growth at 10 µM (SN12C) of 67.8%, a growth at 10 µM (MDA-MB-468) of 73.6% and a growth at 10 µM (SK-MEL-28) of 65.3%. The growth at 10 µM (K562) was 62%, the growth at 10 µM (PC-3) was 40.2% and the growth at 10 µM (SNB-75) was 43.4%. The growth at 10 µM (RXF 393) was 68.6%.
